Data: ChEMBL document CHEMBL1124149 (1988)
Converted amounts (≈) assume the structure as drawn.

What was measured:
Assay type in all cases: functional
Cytomegalovirus [1] = test: In vitro minimum inhibitory concentration to inhibit CMV (Davis)-induced cytopathogenicity in HEL cells by 50%; conditions: Human betaherpesvirus 5
FM3A = test: Antitumor activity against murine mammary carcinoma FM3A cells; conditions: Mus musculus; read-out: MIC
Outline: (§1)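 Tumor cell proliferation assay. Murine leukemia L1210 and murine mammary carcinoma FM3A cells were grown in culture with the compound. The value is the concentration inhibiting cell proliferation by 50%.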

Human alphaherpesvirus 2 [2] = test: In vitro minimum inhibitory concentration to inhibit HSV-2 (196)-induced cytopathogenicity in PRK cells by 50%
Outline: (§2)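 Antiviral read-out was virus-induced cytopathogenicity in primary rabbit kidney (PRK) cell cultures. The value is the compound concentration needed to reduce cytopathogenicity by 50%.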

Human alphaherpesvirus 2 [3] = test: In vitro minimum inhibitory concentration to inhibit HSV-2 (G)-induced cytopathogenicity in PRK cells by 50%; outline: as §2
Human alphaherpesvirus 2 [4] = test: In vitro minimum inhibitory concentration to inhibit HSV-2 (Lyons)-induced cytopathogenicity in PRK cells by 50%; outline: as §2
Human alphaherpesvirus 1 [5] = test: In vitro minimum inhibitory concentration to inhibit HSV-1 (KOS)-induced cytopathogenicity in primary rabbit kidney cells by 50%; outline: as §2
Human alphaherpesvirus 1 [6] = test: In vitro minimum inhibitory concentration to inhibit HSV-1 (McIntyre)-induced cytopathogenicity in PRK cells by 50%; outline: as §2
Human alphaherpesvirus 1 [7] = test: In vitro minimum inhibitory concentration to inhibit thymidine deficient HSV-1 (B2006)-induced cytopathogenicity in PRK cells by 50%; outline: as §2
Human alphaherpesvirus 1 [8] = test: In vitro minimum inhibitory concentration to inhibit thymidine deficient HSV-1 (VMV 1837)- induced cytopathogenicity in PRK cells by 50%; outline: as §2
L1210 = test: Antitumor activity against murine leukemia L1210 cells; conditions: Mus musculus; read-out: MIC; outline: as §1
[9] = In vitro minimum inhibitory concentration to inhibit […] (incorporation of [methyl-3H]dThd) in PRK cells by 50%
Suid alphaherpesvirus 1 = test: In vitro minimum inhibitory concentration to inhibit SHV-1-induced cytopathogenicity in PRK cells by 50%; outline: as §2
Human alphaherpesvirus 3 [10] = test: In vitro minimum inhibitory concentration to inhibit VZV (Oka)-induced cytopathogenicity in HEL cells by 50%
Human alphaherpesvirus 3 [11] = test: In vitro minimum inhibitory concentration to inhibit VZV (YS)-induced cytopathogenicity in HEL cells by 50%
Human alphaherpesvirus 3 [12] = test: In vitro minimum inhibitory concentration to inhibit thymidine deficient VZV (YSR)-induced cytopathogenicity in HEL cells by 50%
Equid alphaherpesvirus 1 = test: In vitro minimum inhibitory concentration to inhibit EHV-1-induced cytopathogenicity in PRK cells by 50%; outline: as §2
[13] = test system: Bovine alphaherpesvirus 1; test: In vitro minimum inhibitory concentration to inhibit BHV-1-induced cytopathogenicity in PRK cells by 50%; outline: as §2
Cytomegalovirus [14] = test: In vitro minimum inhibitory concentration to inhibit CMV (AD-169)-induced cytopathogenicity in HEL cells by 50%; conditions: Human betaherpesvirus 5
Human alphaherpesvirus 1 [15] = test: In vitro minimum inhibitory concentration to inhibit HSV-1 (F)-induced cytopathogenicity in primary rabbit kidney cells by 50%; outline: as §2

Row | Compound | MIC (Cytomegalovirus [1]) [µg/mL] | IC50 (FM3A) [µg/mL] | MIC (Human alphaherpesvirus 2 [2]) [µg/mL] | MIC (Human alphaherpesvirus 2 [3]) [µg/mL] | MIC (Human alphaherpesvirus 2 [4]) [µg/mL] | MIC (Human alphaherpesvirus 1 [5]) [µg/mL] | MIC (Human alphaherpesvirus 1 [6]) [µg/mL] | MIC (Human alphaherpesvirus 1 [7]) [µg/mL] | MIC (Human alphaherpesvirus 1 [8]) [µg/mL] | IC50 (L1210) [µg/mL] | MIC ([9]; Oryctolagus cuniculus) [µg/mL] | MIC (Suid alphaherpesvirus 1) [µg/mL] | MIC (Human alphaherpesvirus 3 [10]) [µg/mL] | MIC (Human alphaherpesvirus 3 [11]) [µg/mL] | MIC (Human alphaherpesvirus 3 [12]) [µg/mL] | MIC (Equid alphaherpesvirus 1) [µg/mL] | MIC [13] [µg/mL] | MIC (Cytomegalovirus [14]) [µg/mL] | MIC (Human alphaherpesvirus 1 [15]) [µg/mL] | MIC [9] [µg/mL]
1 | CNc1nc(O)c2ncn(COCCO)c2n1 | > 100 | > 100 | > 400 | 300 (≈ 1250 µM) | > 400 | > 400 | > 400 | > 400 | > 400 | > 100 | > 400 | > 400 | > 100 | > 100 | > 100 | > 400 | > 400 | > 100 | > 400 | –
2 | Cn1c[n+](COCCO)c2nc(N)nc([O-])c21.O=S(=O)(O)O | > 100 | > 100 | 100 | 40 | 100 | 70 | 70 | > 400 | > 400 | > 100 | > 400 | > 400 | > 100 | > 100 | > 100 | > 400 | > 400 | > 100 | 70 | –
3 | Cc1cn2c(=O)c3ncn(COCCO)c3nc2n1C | > 100 | > 100 | > 400 | > 400 | > 400 | > 400 | > 400 | > 400 | > 400 | > 100 | > 4000 | > 400 | > 100 | > 100 | > 100 | > 400 | > 400 | > 100 | > 400 | –
4 | Cn1c(N)nc2c(ncn2COCCO)c1=O | > 100 | > 100 | 2 (≈ 8.36 µM) | 1 (≈ 4.18 µM) | 2 (≈ 8.36 µM) | 1 (≈ 4.18 µM) | 2 (≈ 8.36 µM) | 300 (≈ 1250 µM) | 300 (≈ 1250 µM) | > 100 | > 400 | 70 (≈ 293 µM) | 20 (≈ 83.6 µM) | 20 (≈ 83.6 µM) | > 100 | 10 (≈ 41.8 µM) | > 400 | > 100 | 2 (≈ 8.36 µM) | –
5 | Cc1cn2c([O-])c3c(nc2n1)[n+](COCCO)cn3C | > 100 | > 100 | 70 (≈ 252 µM) | 70 (≈ 252 µM) | 70 (≈ 252 µM) | 70 (≈ 252 µM) | 70 (≈ 252 µM) | > 400 | > 400 | > 100 | > 400 | > 400 | > 100 | > 100 | > 100 | > 400 | > 400 | > 100 | 70 (≈ 252 µM) | –
6 | Cc1cn2c(O)c3ncn(COCCO)c3nc2n1 | > 100 | > 100 | 0.7 (≈ 2.66 µM) | 0.7 (≈ 2.66 µM) | 2 (≈ 7.6 µM) | 2 (≈ 7.6 µM) | 2 (≈ 7.6 µM) | 400 (≈ 1520 µM) | 400 (≈ 1520 µM) | > 100 | 257 (≈ 976 µM) | > 400 | 20 (≈ 76 µM) | 20 (≈ 76 µM) | > 100 | 20 (≈ 76 µM) | > 400 | > 100 | 2 (≈ 7.6 µM) | –
7 | Nc1nc2c(ncn2COCCO)c(=O)[nH]1 [ACYCLOVIR] | 20 (≈ 88.8 µM) | – | 0.07 (≈ 0.311 µM) | 0.07 (≈ 0.311 µM) | 0.2 (≈ 0.888 µM) | 0.2 (≈ 0.888 µM) | 0.2 (≈ 0.888 µM) | 20 (≈ 88.8 µM) | 20 (≈ 88.8 µM) | – | – | 7 (≈ 31.1 µM) | – | – | – | 0.2 (≈ 0.888 µM) | 7 (≈ 31.1 µM) | – | 0.1 (≈ 0.444 µM) | 8 (≈ 35.5 µM)
